The nature of assay [1]: Inhibition of Escherichia coli BL21(DE3) methionine aminopeptidase in presence of Mn(II) metal ions. The essentials: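 E. coli MetAP apoenzyme, recombinant from BL21(DE3), at 500 nM and metallated with 20 μM MnCl2. Contained 50 mM MOPS pH 7.0 and 200 μM Met-AMC, at room temperature. IC50 was derived by non-linear fit of percent inhibition versus concentration.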
Assay [2] has as its system Escherichia coli. Put plainly: Antibacterial activity against Escherichia coli D22. Format: functional, organism-based. Summed up: (§1)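 Exponential-phase culture at 0.5 McFarland diluted 1000-fold in Mueller Hinton medium with 100 mM Tris pH 7.5, mixed with inhibitor at increasing concentrations plus resazurin (110 µM final). Fluorescence (ex 530/em 590) read every 5 min for 10 h at 37°C.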

For the next assay, the system named is Priestia megaterium. In words: Antibacterial activity against Bacillus megaterium. Format: functional, organism-based. The essentials: as §1
Assay [3] is described as follows: Inhibition of Escherichia coli BL21(DE3) methionine aminopeptidase in presence of Co(II) metal ions. The essentials:
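Recombinant E. coli MetAP apoenzyme purified from BL21(DE3) cells, used at 500 nM and activated with 10 μM CoCl2. Buffer was 50 mM MOPS pH 7.0 with 200 μM Met-AMC substrate, at room temperature. AMC release was read by fluorescence (ex 360/em 460 nm) across serially diluted inhibitor. IC50 came from non-linear fitting of percent inhibition.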

Another assay deals with Bacillus subtilis. In words: Antibacterial activity against Bacillus subtilis. In kind it is functional, organism-based. Summed up:
as §1

Assay [4] is described as follows: Inhibition of Escherichia coli BL21(DE3) methionine aminopeptidase in presence of Fe(II) metal ions. The essentials: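 Purified BL21(DE3)-expressed E. coli MetAP apoenzyme at 500 nM, activated with 50 μM FeCl2 plus 100 μM ascorbic acid. Buffer was 50 mM MOPS pH 7.0 with 200 μM Met-AMC, at room temperature. Hydrolysis was followed by fluorescence (ex 360/em 460 nm) at serially diluted inhibitor concentrations. IC50 was obtained by non-linear curve fit of percent inhibition.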

Assay [5] has as its system Escherichia coli. Put plainly: Antibacterial activity against Escherichia coli ATCC 25922. In kind it is functional, organism-based. Summed up:
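Wild-type strain grown to exponential phase (0.5 McFarland), diluted 1000-fold in Tris-free Mueller Hinton medium, incubated with increasing inhibitor concentrations and 110 µM resazurin. Fluorescence (ex 530/em 590) monitored 10 h at 37°C at 5-min intervals.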

Assay [6] has as its system Escherichia coli. In words: Antibacterial activity against Escherichia coli AS19. In kind it is functional, organism-based. Summed up:
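AS19 culture at 0.5 McFarland, exponential phase, diluted 1000-fold in Mueller Hinton medium containing 100 mM Tris pH 7.5, exposed to increasing inhibitor concentrations […]. Growth followed by absorbance at 600 nm every 5 min for 10 h at 37°C.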

Assay [7] deals with Escherichia coli BL21(DE3). Put plainly: Inhibition of Escherichia coli BL21(DE3) methionine aminopeptidase up to 100 uM in presence of Fe(II) metal ions. Summed up:
(§2)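 Purified apoenzyme (500 nM) in 50 mM MOPS pH 7.0 with 200 µM Met-AMC, activated by 50 µM FeCl2 plus 100 µM ascorbic acid (Fe), 10 µM CoCl2 (Co) or 20 µM MnCl2 (Mn), with serially diluted inhibitor. AMC release read by fluorescence (ex 360/em 460) at room temperature. IC50 from non-linear fit of percent inhibition versus concentration.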

In assay [8] the test system is Escherichia coli BL21(DE3). Put plainly: Inhibition of Escherichia coli BL21(DE3) methionine aminopeptidase up to 100 uM in presence of Mn(II) metal ions. The essentials:
as §2

Assay [9] relates to Escherichia coli BL21(DE3). Put plainly: Inhibition of Escherichia coli BL21(DE3) methionine aminopeptidase up to 100 uM in presence of Co(II) metal ions. The essentials: as §2

In brackets after ≈: the same amount, converted by molar mass. Activity calls are given as the source filed them. The calls are words filed in the database; no cut-off is given here. Where only a bound is given, the exact number is not on record here.

Usually IC50 stands for the midpoint of a concentration-inhibition curve. In general, MIC refers to the least concentration at which growth counts as inhibited. Read a low MIC as greater potency. Regarding `Cc1ccsc1-c1ccc(O)c(O)c1`, the IC50 in assay [1] amounted to 23 µM; in the assay on Escherichia coli [2], 9 µM; in the assay on Priestia megaterium it was 15.3 µM; in [3], 42.7 µM; with Bacillus subtilis, 22.1 µM; in assay [4] it was 8 µM. Besides, the half-maximal inhibitory concentration (IC50) in the assay with Escherichia coli [5] was 179 µM; in the assay on Escherichia coli [6], 15.2 µM. In addition, the MIC with Escherichia coli [2] was 3 mg/L (≈ 14.5 µM); against Priestia megaterium, 13 mg/L (≈ 63 µM); in the assay on Bacillus subtilis, 8 mg/L (≈ 38.8 µM); in the assay on Escherichia coli [6] it was 7 mg/L (≈ 33.9 µM).

Regarding `CC(=O)Nc1ccc(-c2csc(C)n2)cc1[N+](=O)[O-]`, the outcome in assay [7], in assay [8] and in assay [9] was inactive. The IC50 with Escherichia coli [6] turned out to be 63.3 µM.

As for `COc1ccc(-c2csc(C)n2)cc1OC`, the result in assay [7], in assay [8] and in assay [9] was inactive. The same molecule yielded an IC50 in the assay on Escherichia coli [6] of 206 µM.

Regarding `Cc1nc(-c2cccc(O)c2)cs1`, the result in assay [7], in assay [8] and in assay [9] was inactive. Also, in the assay with Escherichia coli [6], the half-inhibitory concentration (IC50) is 158 µM.

Turning to `Cc1nc(-c2ccc(O)cc2O)cs1`, the outcome in assay [7], in [8] and in assay [9] was inactive. Half-maximal inhibition with Escherichia coli [6] (IC50) required 95.9 µM.

Consider `Cc1nc(-c2ccc(N)c([N+](=O)[O-])c2)cs1`, for which the outcome in assay [7], in assay [8] and in assay [9] was inactive. In addition, half-maximal inhibition in the assay with Escherichia coli [6] (IC50) was put at 204 µM.

Consider `Cc1nc(-c2ccc(O)c(C(N)=O)c2)cs1`, for which the outcome in assay [7], in assay [8] and in [9] was inactive. For the same molecule, in the assay with Escherichia coli [6], the half-inhibitory concentration (IC50) worked out at 125 µM.

In the case of `Cc1nc(-c2ccc(O)c(O)c2)cs1`, the half-maximal inhibitory concentration (IC50) in assay [1] was > 100 µM; in the assay with Escherichia coli [2], 5.6 µM; with Priestia megaterium, 69.8 µM; in [3] it was > 100 µM; with Bacillus subtilis, 67 µM; in [4] it was 13 µM. For the same molecule, the IC50 with Escherichia coli [5] is 281 µM; with Escherichia coli [6] it was 117 µM. Moreover, the MIC turned out to be 4 mg/L (≈ 19.3 µM) in the assay on Escherichia coli [2], 73 mg/L (≈ 352 µM) with Priestia megaterium, 41 mg/L (≈ 198 µM) in the assay with Bacillus subtilis and 91 mg/L (≈ 439 µM) in the assay on Escherichia coli [6].

Values taken from ChEMBL document CHEMBL1140109, “Discovery of inhibitors of Escherichia coli methionine aminopeptidase with the Fe(II)-form selectivity and antibacterial activity” (J Med Chem, 2008).
